Assay results published in ChEMBL document CHEMBL1140925, “Nuclear factor-kappaB mediated inhibition of cytokine production by imidazoline scaffolds” (J Med Chem, 2009).

What was measured:
HeLa [1] = assay: Cell cycle arrest in TNF-alpha-stimulated human HeLa cells transfected with NFkappaB-Luc assessed as accumulation at diploid G1 phase at 5 uM after 8 hrs by propidium iodide-based flow cytometry; format: functional
How it was run: (§1)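 HeLa NF-κB-luc cells (stable, hygromycin-selected) were treated with vehicle (1% DMSO) or compound at 40–0.2 µM final for 8 h at 37 °C, 5% CO2. Adherent cells were trypsinized, resuspended in PBS/50% FBS, fixed overnight in 70% ice-cold ethanol and washed with cold PBS/10% FBS, then analysed for cell cycle by flow cytometry.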

[2] = Inhibition of TNF-alpha-induced NF-kappaB-mediated transcription expressed in human HeLa cells preincubated for 30 mins before addition of TNFalpha measured after 8 hrs by luciferase reporter gene assay; format: cell-based
How it was run: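 HeLa/NF-κB-luc cells (5.0 × 10⁵ cells/mL) were grown 24 h, then switched to serum-free DMEM. They were pretreated 30 min at 37 °C with 0.05–20 µM imidazoline (1% DMSO vehicle), then stimulated with 25 ng/mL TNF-α for 8 h. Steady-Glo luminescence was normalized to TNF-α activation, and EC50 was taken from a variable-slope sigmoidal fit. Values are the mean of two independent experiments.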

HeLa [3] = assay: Cell cycle arrest in TNF-alpha-stimulated human HeLa cells transfected with NFkappaB-Luc assessed as accumulation at diploid G1 phase at 10 uM after 8 hrs by propidium iodide-based flow cytometry; format: functional; how it was run: as §1
HeLa [4] = assay: Cell cycle arrest in TNF-alpha-stimulated human HeLa cells transfected with NFkappaB-Luc assessed as accumulation at diploid stage at 0.1 uM after 8 hrs by propidium iodide-based flow cytometry; format: functional
HeLa [5] = assay: Cell cycle arrest in TNF-alpha-stimulated human HeLa cells transfected with NFkappaB-Luc assessed as accumulation at diploid G2 phase at 0.05 uM after 8 hrs by propidium iodide-based flow cytometry; format: functional
HeLa [6] = assay: Cell cycle arrest in TNF-alpha-stimulated human HeLa cells transfected with NFkappaB-Luc assessed as accumulation at diploid G1 phase at 0.1 uM after 8 hrs by propidium iodide-based flow cytometry; format: functional
HeLa [7] = assay: Cell cycle arrest in TNF-alpha-stimulated human HeLa cells transfected with NFkappaB-Luc assessed as accumulation at G2/G1 phase at 20 uM after 8 hrs by propidium iodide-based flow cytometry; format: functional; how it was run: as §1

EC50 [2]: 2500 nM
Compound: CCOC(=O)[C@]1(c2ccccc2)N=C(c2ccccc2)N(Cc2ccccc2)[C@@H]1c1ccccc1 (racemic)
Activity (HeLa [1]): 66.37%
Activity (HeLa [3]): 68.19%
Activity (HeLa [4]): 100%
Activity (HeLa [5]): 12.9%
Activity (HeLa [6]): 64.5%
Ratio (HeLa [7]): 1.9
